Measured values published in ChEMBL document CHEMBL4130555, “Heterodimeric Diterpenoids Isolated from Euphorbia ebracteolata Roots and Their Inhibitory Effects on α-Glucosidase” (J Nat Prod, 2017).

Columns and labels:
[1] = Inhibition of baker's yeast alpha-glucosidase using p-nitrophenyl-alpha-D-glucopyranoside as substrate preincubated for 0.5 hrs followed by substrate addition measured for 0.5 hrs; set-up: species or system Saccharomyces cerevisiae
In short: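 Enzyme activity measured with p-NPG as substrate, acarbose run alongside as positive control; procedure follows a previously published protocol.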

[2] = Inhibition of acetyltransferase activity of Mycobacterium tuberculosis H37Rv GlmU expressed in Escherichia coli BL21(DE3) using acetylcoA as substrate after 30 mins
[3] = tested on: A549; experiment: Cytotoxicity against human A549 cells by MTT assay; format: functional, cell-based
[4] = tested on: Bel-7402; experiment: Cytotoxicity against human Bel7402 cells by MTT assay; format: functional, cell-based
[5] = tested on: BGC-823; experiment: Cytotoxicity against human BGC823 cells by MTT assay; format: functional, cell-based
[6] = tested on: HCT-8; experiment: Cytotoxicity against human HCT8 cells by MTT assay; format: functional, cell-based
[7] = tested on: A2780; experiment: Cytotoxicity against human A2780 cells by MTT assay; format: functional, cell-based
[8] = Non-competitive inhibition of baker's yeast alpha-glucosidase using p-nitrophenyl alpha-D-glucopyranoside as substrate preincubated for 0.5 hrs followed by substrate addition measured for 0.5 hrs by Lineweaver-Burk plot analysis; set-up: species or system Saccharomyces cerevisiae

Structure (SMILES): C=C[C@@]1(C)CC[C@]2(C)c3cc4c(c(C)c3CC[C@H]2C1)O[C@@H]1C2=C(C)C(=O)O[C@@]2(O4)[C@H](O)[C@H]2[C@]3(C)CCCC(C)(C)[C@H]3CC[C@@]12O
- IC50 [1]: 50.4 µM
- IC50 [2]: 41.9 µM
- IC50 [3]: > 100 µM
- IC50 [4]: > 100 µM
- IC50 [5]: > 100 µM
- IC50 [6]: > 100 µM
- IC50 [7]: > 100 µM

Structure (SMILES): C=C[C@@]1(C)CC[C@]2(C)c3cc(O[C@@]45OC(=O)C(C)=C4[C@H]4O[C@]46CC[C@@H]4C(C)(C)CCC[C@@]4(C)[C@@H]6[C@H]5O)c(O)c(C)c3CC[C@H]2C1
- IC50 [1]: 7.94 µM
- Ki [8]: 10.8 µM
- IC50 [2]: > 100 µM
- IC50 [3]: > 100 µM
- IC50 [4]: > 100 µM
- IC50 [5]: > 100 µM
- IC50 [6]: > 100 µM
- IC50 [7]: > 100 µM

Structure (SMILES): C[C@H]1O[C@H](O[C@H]2[C@H](O)[C@@H](O)[C@@H](O[C@H]3[C@H](O)[C@@H](O)C(O)O[C@@H]3CO)O[C@@H]2CO)[C@H](O)[C@@H](O)[C@@H]1N[C@H]1C=C(CO)[C@@H](O)[C@H](O)[C@H]1O (stereo partly specified) [ACARBOSE]
- IC50 [1]: 579 µM
